Data on one compound can be found in ChEMBL document CHEMBL1765010, “Reversible competitive α-ketoheterocycle inhibitors of fatty acid amide hydrolase containing additional conformational constraints in the acyl side chain: orally active, long-acting analgesics” (J Med Chem, 2011).

The source made the active and inactive calls. The rule behind the calls is not given here. Some results are limits rather than exact numbers.

In series [1] the test system is Mus musculus. The experiment in a line: Inhibition of FAAH in po dosed C57Bl/6J mouse brain assessed as increase of 2-arachidonoylglycerol level after 1 hr relative to control. The format is functional, organism-based. In outline: (§1)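 Male C57Bl/6J mice (<6 months, 20–28 g) given a single oral dose as a PEG300 solution. Brains were homogenized in CHCl3:MeOH:Tris pH 8.0 containing deuterated internal standards. The organic extract was analysed by reverse-phase C18 LC–ESI triple-quadrupole MS for anandamide, PEA, OEA and 2-AG. Dose series (10, 25, 50 mg/kg) was sampled at 1 h; the 50 mg/kg time course ran to 9 h. Three mice per group in the i.p./p.o. comparison.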

Series [2] relates to Mus musculus. The experiment in a line: Inhibition of FAAH in C57Bl/6J mouse liver assessed as increase of N-palmitoyl ethanolamine level at 30 mg/kg, ip after 1 hr relative to control. The format is functional. To be noted: route intraperitoneal.
For series [3], the system named is Mus musculus. The series is described as follows: Toxicity in C57BL/6 mouse assessed as hypothermia at 50 mg/kg, po. More on the design: dose 50 mg/kg, route oral. The following applies: in vivo. The format is organism-based.
Series [4] has as its system Mus musculus. The experiment in a line: Inhibition of FAAH in C57Bl/6J mouse brain assessed as increase of anandamide level at 10 to 50 mg/kg, po after 1.5 to 3 hrs. Type of series: functional, organism-based.
In series [5] the test system is Mus musculus. The experiment in a line: Inhibition of FAAH in C57Bl/6J mouse brain assessed as increase of 2-arachidonoylglycerol level at 30 mg/kg, ip after 1 hr relative to control. The format is functional. The following applies: route intraperitoneal. In outline: (§2)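 Male C57Bl/6J mice (<6 months, 20–28 g) dosed i.p. at 30 mg/kg in 18:1:1 saline:ethanol:emulphor emulsion; brains taken 1 h later. One mouse in the initial screen, 3 per group in the follow-up. Brain homogenized in CHCl3:MeOH:Tris pH 8.0 with deuterated lipid standards; organic extract quantified by reverse-phase C18 LC-ESI-MS/MS against vehicle controls.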

Series [6] deals with Mus musculus. The experiment in a line: Inhibition of FAAH in C57Bl/6J mouse brain assessed as increase of anandamide level at 30 mg/kg, ip after 1 hr relative to control. To be noted: route intraperitoneal. Type of series: functional. Put shortly:
as §2

Series [7] deals with Mus musculus. The experiment in a line: Inhibition of FAAH in po dosed C57Bl/6J mouse brain assessed as increase of anandamide level after 1 hr relative to control. Type of series: functional, organism-based. Put shortly: as §1
Series [8] relates to Mus musculus. The series is described as follows: Toxicity in C57BL/6 mouse assessed as catalepsy at 50 mg/kg, po. The format is organism-based. Also on record: dose 50 mg/kg, route oral. To be noted: in vivo.
Series [9] concerns the target T1, Fatty-acid amide hydrolase 1 (Rattus norvegicus, UniProt P97612).
T1 sequence (P97612 whole entry): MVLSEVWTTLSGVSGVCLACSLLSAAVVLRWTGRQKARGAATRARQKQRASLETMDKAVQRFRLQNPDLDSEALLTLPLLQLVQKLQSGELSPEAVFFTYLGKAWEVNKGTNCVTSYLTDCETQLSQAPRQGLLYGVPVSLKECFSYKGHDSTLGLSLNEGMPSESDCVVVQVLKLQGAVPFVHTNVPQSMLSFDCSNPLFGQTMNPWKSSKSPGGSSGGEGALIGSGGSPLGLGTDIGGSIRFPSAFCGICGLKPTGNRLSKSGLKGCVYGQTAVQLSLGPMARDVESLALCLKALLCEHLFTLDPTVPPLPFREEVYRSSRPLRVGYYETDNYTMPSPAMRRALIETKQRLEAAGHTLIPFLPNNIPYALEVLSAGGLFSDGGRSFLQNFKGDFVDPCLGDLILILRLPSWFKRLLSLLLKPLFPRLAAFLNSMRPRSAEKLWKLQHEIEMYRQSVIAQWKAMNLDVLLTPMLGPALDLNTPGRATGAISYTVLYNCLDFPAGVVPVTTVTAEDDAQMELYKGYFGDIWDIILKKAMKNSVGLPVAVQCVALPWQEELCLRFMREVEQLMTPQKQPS
The series is described as follows: Inhibition of rat recombinant FAAH expressed in Escherichia coli assessed as [14C]-labeled oleamide to oleic acid conversion.

Series [10] has as its system Mus musculus. The experiment in a line: Analgesic activity in C57BL/6 mouse chronic constriction injury model assessed as reversal of paws ipsilateral to CCI surgery at 50 mg/kg, po measured up to 9 hrs. Also on record: dose 50 mg/kg. Type of series: functional, organism-based. Put shortly:
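Male C57BL/6 mice with sciatic nerve chronic constriction injury (two silk ligatures, isoflurane anesthesia), tested from 10 days post-surgery after 2 days of apparatus habituation. Single oral dose in PEG300 or vehicle. Blinded observer tested ipsilateral and contralateral paws at 1, 3, 6 and 9 h: von Frey up-down method (0.16–6.0 g filaments, 5 stimuli each) and acetone-induced cold response. n = 9–10; mean ± SEM.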

The subject of series [11] is Mus musculus. The series is described as follows: Inhibition of FAAH in C57Bl/6J mouse brain assessed as increase of anandamide level at 10 to 50 mg/kg, po after up to 9 hrs. The format is functional, organism-based. Put shortly: as §1
For series [12], the system named is Mus musculus. The experiment in a line: Inhibition of FAAH in C57Bl/6J mouse brain assessed as increase of anandamide level at 50 mg/kg, po. Type of series: functional, organism-based. Also on record: dose 50 mg/kg. The following applies: TDE = time-dependent effect. In outline: as §1
In series [13] the test system is Mus musculus. The series is described as follows: Inhibition of FAAH in C57Bl/6J mouse brain assessed as increase of N-palmitoyl ethanolamine level at 30 mg/kg, ip after 1 hr relative to control. The format is functional. To be noted: route intraperitoneal. In outline:
as §2

Series [14] relates to Mus musculus. The experiment in a line: Inhibition of FAAH in C57Bl/6J mouse brain assessed as increase of N-palmitoyl ethanolamine level at 10 to 50 mg/kg, po after 1 hr relative to control. To be noted: dose mg/kg 10-50. The format is functional. In outline: (§3)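 Male C57Bl/6J mice (<6 months, 20–28 g) given compound orally as a PEG300 solution at 10, 25 or 50 mg/kg, with 3 mice per group in the 50 mg/kg p.o. comparison; brains collected 1 h post-dose. Lipids extracted in CHCl3:MeOH:Tris pH 8.0 with deuterated internal standards, then measured by C18 LC-ESI-MS/MS relative to vehicle-treated mice.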

The test system of series [15] is Mus musculus. The experiment in a line: Inhibition of FAAH in C57Bl/6J mouse liver assessed as increase of anandamide level at 30 mg/kg, ip after 1 hr relative to control. The format is functional. The following applies: route intraperitoneal.
Series [16] deals with Mus musculus. The series is described as follows: Inhibition of FAAH in C57Bl/6J mouse brain assessed as increase of anandamide level at 10 mg/kg, po. Type of series: functional. Also on record: scale not given: the % may be the effect or the level left. Put shortly: as §3
The test system of series [17] is Mus musculus. The experiment in a line: Inhibition of FAAH in C57Bl/6J mouse liver assessed as increase of 2-arachidonoylglycerol level at 30 mg/kg, ip after 1 hr relative to control. The format is functional. The following applies: route intraperitoneal.

Consider `O=C(c1ncc(-c2ccccn2)o1)[C@H]1CCc2cc(Oc3ccccc3)ccc2C1`, for which the Activity entry in the series on Mus musculus [1] was “Dose-dependent effect”; in the series with Mus musculus [3] it was “Non-toxic”; in the series with Mus musculus [7], “Dose-dependent effect”; in the series on Mus musculus [8], “Non-toxic”; with Mus musculus [12], “tde”; in the series with Mus musculus [16] it was above 90%. In addition, the “fold change (FC)” value in the series with Mus musculus [2] is on record as 3.6; in the series with Mus musculus [5], 0.9; in the series with Mus musculus [6], 5.1; in the series on Mus musculus [13], 7.2; in the series on Mus musculus [14] it was 5.5; in the series on Mus musculus [15], 6. For the same compound, the “fold change (FC)” value in the series with Mus musculus [17] is reported as 0.8. Moreover, the outcome with Mus musculus [4], with Mus musculus [10] and with Mus musculus [11] was Active. Besides, in series [9], the inhibition constant (Ki) (in general, a dissociation constant, usually derived from enzyme kinetics or from competition with a known ligand) is 4.4 nM.
